Activity calls are given as the source filed them. The calls are words filed in the database; no cut-off is given here.
Legend:
[1] = molecular target: T1, Interferon alpha/beta receptor 1 (Homo sapiens) (UniProt P17181); assay: Activity at IFNAR in human Daudi cells assessed as induction of stat1 tyrosine phosphorylation at 100 umol after 5 to 30 mins; type: cell-based
T1 sequence (whole entry): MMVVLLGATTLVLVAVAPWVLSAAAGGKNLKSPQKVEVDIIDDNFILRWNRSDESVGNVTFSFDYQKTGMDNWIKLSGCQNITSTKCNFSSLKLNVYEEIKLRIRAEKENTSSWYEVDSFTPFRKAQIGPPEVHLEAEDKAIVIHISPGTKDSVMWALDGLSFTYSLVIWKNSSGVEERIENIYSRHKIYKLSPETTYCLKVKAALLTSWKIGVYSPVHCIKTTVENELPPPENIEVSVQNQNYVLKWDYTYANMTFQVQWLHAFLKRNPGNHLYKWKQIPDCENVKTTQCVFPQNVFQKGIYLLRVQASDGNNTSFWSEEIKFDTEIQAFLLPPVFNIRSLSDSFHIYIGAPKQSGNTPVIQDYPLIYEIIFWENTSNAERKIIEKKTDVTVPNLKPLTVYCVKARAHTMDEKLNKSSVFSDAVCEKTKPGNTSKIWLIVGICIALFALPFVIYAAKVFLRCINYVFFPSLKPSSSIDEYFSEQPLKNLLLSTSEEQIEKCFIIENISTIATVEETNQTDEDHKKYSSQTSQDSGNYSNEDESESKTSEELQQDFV

[2] = molecular target: T1, Interferon alpha/beta receptor 1 (Homo sapiens); assay: Antagonist activity at IFNAR in human Daudi cells assessed as reduction of IFN-inducible Stat1:Stat3-pIRE complex formation at 100 umol by electrophoretic mobility shift assay; type: functional, cell-based
[3] = molecular target: T1, Interferon alpha/beta receptor 1 (Homo sapiens); assay: Antagonist activity at IFNAR in human Daudi cells assessed as reduction of IFN-inducible Stat1:Stat1-pIRE complex formation at 100 umol by electrophoretic mobility shift assay; type: functional, cell-based
[4] = molecular target: T1, Interferon alpha/beta receptor 1 (Homo sapiens); assay: Antagonist activity at IFNAR in human Daudi cells assessed as inhibition of IFN-inducible Stat1 tyrosine phosphorylation by SDS-PAGE; type: functional, cell-based
In short: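 Daudi cells were left untreated or exposed to IFN alfacon-1 (100 pg) for 15 min, with or without compound (dose–response 20–100 µM). Lysates were run on SDS-PAGE, transferred to nitrocellulose and immunoblotted for phospho-Stat1. Membranes were stripped and reprobed for total Stat1, or β-actin served as the loading control.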

Row | SMILES | Activity [1] | also measured
1 | CC(C)Oc1cc(OCCN(C)C)nc(OCCN(C)C)n1 | inactive | –
2 | COCCNc1cc(OCCN(C)C)nc(OCCNC(=N)N)n1 | inactive | –
3 | CCOc1cc(N(C)C)nc(NCCCOC(C)C)n1 | inactive | –
4 | CCOc1cc(OCCN(C)C)nc(OCCN(C)C)n1 | inactive | –
5 | COCCNc1cc(OCCN(C)C)nc(OCCCN)n1 | inactive | –
6 | CN(C)CCSc1ccc(-c2cc(-c3ccco3)nc(SCCN(C)C)n2)cc1 | inactive | Activity [2]: Active; Activity [3]: Active; Activity [4]: Dose-dependent effect
7 | CN(C)CCSc1nccc(-c2cccs2)n1 | inactive | –
8 | CN(C)CCSc1ccc(-c2cc(-c3cccs3)nc(SCCN(C)C)n2)cc1 | inactive | Activity [2]: Active; Activity [3]: Active; Activity [4]: Dose-dependent effect
9 | COCCNc1cc(OCCN(C)C)nc(OCCN)n1 | inactive | –
10 | COCCNc1cc(OC(C)C)nc(OC(C)C)n1 | inactive | –
11 | CC(C)OCCCNc1cc(OCCN(C)C)nc(OCCCNC(=N)N)n1 | inactive | –
12 | CN(C)CCSc1nccc(-c2ccco2)n1 | inactive | –
13 | COCCNc1cc(OCCN(C)C)nc(OCCCNC(=N)N)n1 | inactive | –
14 | COCCNc1cc(OCCN(C)C)nc(Oc2ccc(CCN)cc2)n1 | inactive | –
15 | CC(C)OCCCNc1cc(OCCN(C)C)nc(Oc2ccc(CCN)cc2)n1 | inactive | –

Continued, in another order:

Row | Activity [1] | SMILES | also measured
16 | inactive | CCOc1cc(OCCCCN)nc(NCCCOC(C)C)n1 | –
17 | inactive | COCCNc1nc(OCCCCN)cc(OCCN(C)C)n1 | –
18 | inactive | CC(C)OCCCNc1nc(OCCCCNC(=N)N)cc(OCCN(C)C)n1 | –
19 | inactive | CC(C)OCCCNc1cc(OCCN(C)C)nc(OCCCN)n1 | –
20 | inactive | CCOc1cc(OCCN(C)C)nc(NCCCOC(C)C)n1 | –
21 | inactive | CC(C)OCCCNc1nc(OCCN(C)C)cc(OC(C)C)n1 | –
22 | inactive | CC(C)OCCCNc1nc(OCCCCN)cc(OCCN(C)C)n1 | –
23 | inactive | CC(C)OCCCNc1nc(OCCN)cc(OCCN(C)C)n1 | –
24 | inactive | CC(C)OCCCNc1nc(OCCCN)cc(OC(C)C)n1 | –
25 | inactive | COCCNc1nc(OCCCCNC(=N)N)cc(OCCN(C)C)n1 | –
26 | inactive | CCOc1cc(OCCCN)nc(NCCCOC(C)C)n1 | –

— ChEMBL document CHEMBL1149913, “De novo design of nonpeptidic compounds targeting the interactions between interferon-alpha and its cognate cell surface receptor” (J Med Chem, 2008)
